Results as given in PubChem BioAssay AID588830 (Broad Institute, 2011).
Active and inactive are the calls of the source.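 How the source made its calls: active means fitted IC50 for falling signal at or below ten times the top tested dose; inconclusive means flat fit with 30 to 70% signal loss, or poor fit; inactive means the rest.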

Assay: short-term cytotoxicity in ldlA[mSR-BI] cells, dose response, cytotoxicity control for SR-BI HDL uptake inhibitor project, cell-based, CellTiter-Glo luminescence, 3 h, dry powder (AID 588830)
Conditions: ldlA[mSR-BI] CHO cells viability, CellTiter-Glo ATP, 3 h; at 30 µM (top of the series)
Method in brief: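 System: ldlA[mSR-BI] cells | Buffer or medium: Ham's F12 with 10% FCS and PSG | Doses: 8-concentration series per compound, added by pin transfer | Timing: 3 h compound exposure at 37 °C, 10 min reagent incubation | Measured by: Luminescence of cellular ATP via Cell Titer Glo reagent | Measure: Cytotoxicity IC50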

Structure (SMILES) | activity change, negative = cytotoxicity
C[C@H]1CN([C@@H](C)CO)C(=O)c2cc(NC(=O)Cc3cn(C)c4ccccc34)ccc2O[C@H]1CN(C)S(=O)(=O)c1ccc(F)cc1 | -1.92% (inactive)

Same assay, conditions: ldlA[mSR-BI] CHO cells viability, CellTiter-Glo ATP, 3 h; at 35 µM (top of the series)

Structure (SMILES) | activity change, negative = cytotoxicity
CCOC(=O)N1CCC(NC(=O)c2ccc3c(c2)N(Cc2ccc(F)cc2)CCS3)CC1 | -4.76% (inactive)
O=C(Nc1ccc(-c2nc3ccc(NC(=O)c4ccc(Cl)cc4)cc3[nH]2)cc1)c1ccc(Cl)cc1 | 3.4% (inactive)
C[C@H](CO)N1C[C@H](C)[C@@H](CN(C)S(=O)(=O)c2ccc(F)cc2)Oc2ccc(NC(=O)Cc3cn(C)c4ccccc34)cc2C1=O | -0.528% (inactive)
C[C@H]1CN([C@@H](C)CO)C(=O)c2cccc(N(C)C)c2O[C@@H]1CN(C)Cc1ccc(Cl)c(Cl)c1 | -3.41% (inactive)
O=C(Nc1ccc(Cl)cc1C(=O)c1ccc(Cl)cc1)c1cc(Br)ccc1NS(=O)(=O)c1ccc(Cl)cc1 | -10% (inactive)
C[C@@H]1CN([C@H](C)CO)C(=O)c2cc(NC(=O)Cc3cn(C)c4ccccc34)ccc2O[C@@H]1CN(C)S(=O)(=O)c1ccc(F)cc1 | 2.73% (inactive)
C[C@H]1CN([C@@H](C)CO)C(=O)c2cccc(NC(=O)Nc3ccccc3)c2O[C@@H]1CN(C)Cc1ccc(Cl)c(Cl)c1 | -15.5% (inactive)
O=C(Nc1cc(C(F)(F)F)ccc1Cl)c1ccccc1NS(=O)(=O)c1ccc(Cl)cc1 | -7.07% (inactive)
COc1cccc(-c2csc(N3CCN(C(=S)Nc4cccc(Cl)c4)CC3)n2)c1 | -9.99% (inactive)
C[C@H](CO)N1C[C@H](C)[C@H](CN(C)S(=O)(=O)c2ccc(F)cc2)Oc2ccc(NS(C)(=O)=O)cc2C1=O | -6.43% (inactive)
CC(OC(=O)c1cccc(NS(C)(=O)=O)c1)C(=O)Nc1ccc(N2CCOCC2)cc1 (configuration not stated) | -7.82% (inactive)
COc1ccc(OC)c(CCNC(=O)c2ccc3c(c2)N(Cc2ccc(F)cc2)CCS3)c1 | -5.33% (inactive)
C[C@@H]1CN([C@H](C)CO)C(=O)c2cc(NC(=O)Cc3cn(C)c4ccccc34)ccc2O[C@H]1CN(C)S(=O)(=O)c1ccc(F)cc1 | 1.06% (inactive)
COc1ccc(-c2nnn(CC(=O)N(C3CCCCC3)C(C)C(=O)NC3CCCC3)n2)cc1OC (configuration not stated) | -4.74% (inactive)
C[C@H]1CN([C@@H](C)CO)C(=O)c2cccc(NC(=O)Nc3ccccc3)c2O[C@@H]1CN(C)Cc1ccccc1 | 0.984% (inactive)
N#Cc1sc2nc(C3CC3)cc(-c3ccc(Cl)cc3)c2c1N | -7.15% (inactive)

Structure (SMILES) | activity change, negative = cytotoxicity
Cc1ccccc1NC(=O)NCC1CCN(c2ccc(S(=O)(=O)N3CCOCC3)cc2)CC1 | -8.7% (inactive)
C[C@H]1CN([C@@H](C)CO)C(=O)c2cccc(NC(=O)Nc3ccccc3)c2O[C@@H]1CN(C)S(C)(=O)=O | -1.01% (inactive)
CCOC(=O)Nc1cccc(NC(=O)c2cc(OC)cc(OC)c2)c1 | -7.68% (inactive)
C[C@H](CO)N1C[C@H](C)[C@H](CN(C)S(=O)(=O)c2ccc(F)cc2)Oc2ccc(NC(=O)Cc3cn(C)c4ccccc34)cc2C1=O | -10% (inactive)
COc1ccc([C@H]2CC(=O)C=C(c3cccc4c3sc3ccccc34)C2)cc1OC | -5.27% (inactive)
CC(C)(C)NC(=O)N1CCN(c2ncccc2C(F)(F)F)CC1 | -3.5% (inactive)
CC(C)OCCCNC(=O)c1ccc(C2SCC(=O)N2Cc2ccco2)cc1 (configuration not stated) | -4.74% (inactive)
C[C@@H]1CN([C@H](C)CO)C(=O)c2cc(NC(=O)Cc3cn(C)c4ccccc34)ccc2O[C@H]1CN(C)S(C)(=O)=O | 3.58% (inactive)
C[C@@H]1CN([C@H](C)CO)C(=O)c2cc(NC(=O)Cc3cn(C)c4ccccc34)ccc2O[C@H]1CN(C)C(=O)Nc1ccc(F)cc1 | 4.57% (inactive)
Cc1cc(C)c2c(c1)NC(c1cc3c(cc1Br)OCO3)C1CC=CC21 (configuration not stated) | -9.46% (inactive)
CC(C)NC(=O)Nc1cccc2c1O[C@H](CN(C)Cc1ccc(Cl)c(Cl)c1)[C@@H](C)CN([C@@H](C)CO)C2=O | 3.31% (inactive)
CCn1c(COc2c(C)cccc2C)nnc1SCC(=O)N1CCN(c2ccccc2)CC1 | -9.72% (inactive)
C[C@H](CO)N1C[C@H](C)[C@H](CN(C)S(=O)(=O)c2ccc(F)cc2)Oc2ccc(NC(=O)Cc3ccccc3)cc2C1=O | -1.65% (inactive)
Cc1cc(C)n(CC(=O)NC2CCCc3c2cnn3-c2ccc(C)c(C)c2)n1 (configuration not stated) | -4.16% (inactive)
C[C@H]1CN([C@@H](C)CO)C(=O)c2cccc(NC(=O)Nc3ccccc3)c2O[C@@H]1CN(C)C | -1.76% (inactive)
